NR3A LBD binder: modulators (binders) of human NR3A ligand-binding domain; 340,000 tested, 2.5% active; NR3A LBD differential scanning fluorimetry, Tm shift; 0% = protein alone, 100% = glycine-bound protein; Tm shift relative to glycine control, % at 25 µM; AID 1259313;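 active means melting temperature shift of at least 10% of the positive control shift, at one fixed dose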
EBI2 antag: blocks human EBI2 receptor beta-arrestin signaling; P32249; EBI2 beta-arrestin recruitment, luminescence, 7a,25-OHC stimulated; inhibition, % at 5 µM; 360,000 tested, 0.81% active; AID 651636; in the data active means inhibition above about 38%;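 further: enzyme fragment complementation signal reports receptor beta-arrestin coupling in cells; 0% = agonist plus DMSO wells and 100% = wells without agonist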
Target sequence (P32249 whole entry, looked up, the tested form may be a part): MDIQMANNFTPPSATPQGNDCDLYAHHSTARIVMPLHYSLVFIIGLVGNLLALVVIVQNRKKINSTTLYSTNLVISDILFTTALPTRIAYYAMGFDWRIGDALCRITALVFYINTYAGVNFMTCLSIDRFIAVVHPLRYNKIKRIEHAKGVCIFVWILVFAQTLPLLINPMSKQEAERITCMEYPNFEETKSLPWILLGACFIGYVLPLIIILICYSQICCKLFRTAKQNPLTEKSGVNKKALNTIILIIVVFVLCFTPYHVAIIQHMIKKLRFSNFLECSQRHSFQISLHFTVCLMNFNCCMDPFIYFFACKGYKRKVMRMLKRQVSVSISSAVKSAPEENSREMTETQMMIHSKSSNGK
SENP1 FRET inh: SENP1 (human) catalytic domain inhibition; AID 624204; inhibition, % at 10 µM; recombinant SENP1 catalytic domain, CyPet-SUMO1-YPet FRET cleavage; 360,000 tested, 0.21% active;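 active means inhibition at least 30% at 10 µM, raw YFP signal under a set limit, fluorescence ratio 0.5 to 1.5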;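 further: 0% = enzyme with DMSO and 100% = no enzyme wells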
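Compound: 10 µM single point, 0.5% DMSO; Test system: hSENP1 catalytic domain, recombinant; Timing: 50 min reaction at room temperature; Technique: FRET, CFP and YFP emission; Control set: no-enzyme wells low, DMSO-plus-enzyme wells high control.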
MPTP inh: inhibitors of mitochondrial permeability transition pore. isolated mouse mitochondria, Ca2+ swelling absorbance, 30 min. inhibition, % at 10 µM. 360,000 tested, 1.4% active. AID 602449;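 active means inhibition of 50% or more, scaled per plate between neutral and stimulator controls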;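 further: 0% = DMSO wells given calcium and 100% = 1 mM EGTA wells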
The depositor's hits bear a star; . = no result given. Only some compounds are listed: those with a hit (about 4.4% of all), similar ones and a draw of the others.

SMILES	NR3A LBD binder	EBI2 antag	SENP1 FRET inh	MPTP inh
COc1cc(OC)cc(C(=O)NCC(=O)N2CCC(C)CC2)c1	-2	5	0	0
Cc1ccc(Nc2nc(N)nc(CSc3nc4ccccc4s3)n2)cc1	17*	21	-2	5
CCc1c(C)nc(N2CCN(c3ccccc3F)CC2)[nH]c1=O	-1	-5	-2	0
CCc1ccc(-c2cc(C)no2)cc1S(=O)(=O)NCCN1CCC(C)CC1	15*	-1	1	0
Cc1cccc(N2C(S)=C(C#N)C(=O)NC23CCCCC3)c1	16*	6	-2	0
Cc1ccc(S(=O)(=O)NC(=O)Nc2ccc(OC(F)F)cc2)cc1	-1	-5	1	0
O=C(NCCc1ccc(Cl)cc1)Nc1ccc(F)cc1	4	28	-1	1
Cc1cccc(C)c1NC(=O)CNC(=O)c1cccnc1	-1	-7	2	1
COc1ccc(-c2cc(-c3nnc(COC(=O)C4CC4)o3)c3ccccc3n2)cc1OC	-1	-3	-34	-1
Cc1cc(NC(=O)Nc2ccc(Cl)cc2)no1	0	0	2	2
CC1CCCN(c2ccc(/C=C(\C#N)c3nn(-c4ccccc4)c(N)c3C#N)cc2[N+](=O)[O-])C1 (stereo not drawn)	12*	42	1	12
CCOC(=O)/C(C#N)=C1/C=CN(c2ccccc2)C=N1	14*	4	3	3
CS(=O)(=O)NNC(=O)C1Cc2c(ccc3ccccc23)O1 (stereo not drawn)	0	-6	0	0
Cc1ccc(S(=O)(=O)/N=C2/NC(=O)/C(=C/c3cc([N+](=O)[O-])ccc3O)S2)cc1	28*	5	27	-1
Cc1ccccc1-c1ccc(Nc2ccc(N3CCOCC3)cc2)nn1	-1	71*	7	2
Cc1cccc(C(=O)Nc2ccc(C(=O)N/N=C/c3cccnc3)cc2)c1	-8	5	2	1
O=C(O)C(Cc1ccccc1)N1C(=O)/C(=C/c2ccccc2)SC1=S (stereo not drawn)	12*	-8	1	2
Cc1cccc(CSCCNC(=O)COc2ccc(Cl)cc2)c1	-1	25	5	8
CCOc1ccc(/C=N/NC(=O)c2cc(-c3cccn3C)n[nH]2)cc1	22*	-9	4	0
COC(=O)c1cc(=O)n(Cc2ccco2)c(=Nc2ccc(F)cc2)s1	-2	16	1	3
O=S(=O)(NCCCCNS(=O)(=O)c1c(F)cccc1F)c1ccc2c(c1)OCCO2	15*	-20	2	0
O=C(NCC1CC1)c1ccc(Nc2nc3ccc(Br)cc3[nH]2)cc1	28*	4	-1	29
O=c1c2cn[nH]c2[nH]c(=S)n1-c1ccccc1F	6	-5	0	2
COc1ccc(N2CC(C(=O)Nc3cccc(C)n3)CC2=O)cc1 (stereo not drawn)	-2	0	0	-2
O=C(/C=C/c1ccc(Cl)c([N+](=O)[O-])c1)Nc1ccc(NC(=O)c2ccco2)cc1	33*	12	-7	6
SMILES	NR3A LBD binder	EBI2 antag	SENP1 FRET inh	MPTP inh
Cc1cc(C)c(C#N)c(SCCS(=O)(=O)Cc2ccc(Cl)cc2)n1	18*	9	0	-4
Cc1cc(NC(=S)N(Cc2cccc(Br)c2)CC2CCC(C(=O)O)CC2)ccc1Cl (stereo not drawn)	-2	9	3	1
CN(CC(=O)Nc1cccc(Cl)c1)S(=O)(=O)/C=C/c1ccccc1	.	26	3	2
COc1ccc(CNC(=O)c2cc(-c3cc(C)ccc3O)n[nH]2)cc1	-7	13	0	6
O=C(COc1ccccc1C(=O)N/N=C\c1ccc(O)c(O)c1)N/N=C/c1ccc(O)c(O)c1	13*	-4	3	4
O=C(Nc1ccc(Cl)cc1)c1nc[nH]c1C(=O)NCCCCNC(=O)c1[nH]cnc1C(=O)Nc1ccc(Cl)cc1	26*	-68	-1	0
Cc1ccc(-c2cc(C(=O)Nc3ccc(S(=O)(=O)Nc4ncccn4)cc3)c3ccccc3n2)cc1	-3	-4	1	0
CCCCCCC1CC(=O)NC(=O)N1 (stereo not drawn)	14*	5	1	1
Cc1ccc(/C=C2/CNC/C(=C/c3ccc(C)cc3)C2=O)cc1	31*	12	0	0
COc1ccc([C@@H]2CC=C(C(=O)O)[C@H](c3ccccc3)N2S(=O)(=O)c2ccccc2C)cc1	2	-4	0	-2
N#C/C(=C/c1ccccc1[N+](=O)[O-])c1nc(C2CC2)cs1	9	-12	0	-1
Nc1nc2ccc([N+](=O)[O-])cc2[nH]1	0	-6	1	-1
CC1(C)Cc2c(sc(NC(=O)c3ccccc3)c2C(=O)O)CO1	10*	-12	-2	-1
Cc1cc(C)cc(OCC(=O)OCC(=O)NC2CCCCCCC2)c1	0	-8	-1	-2
COC(=O)[C@@]12C[C@@H](CC(=O)NCc3cccc(C(F)(F)F)c3)C(=O)N(Cc3cccc4ccccc34)C1=CCC(C)(C)C2	.	20	1	1
C[C@@H]1[C@@H](Sc2ccccc2)CC(=O)O[C@@H]1c1ccc(-c2ccccc2)cc1	2	10	1	0
Nc1n[nH]c(C2CC2)c1N=Nc1ccc(Cl)c(Cl)c1	33*	1	4	2
CN(C)c1ccc(/C=C2/NC(=O)NC2=O)cc1	-3	6	-52	2
C#CCOCCOCCOCCNc1nc(N2CCN(C(=O)CCCCCCCCCCNC(=O)[C@H](CO)n3cc(CCCSC)nn3)CC2)nc(N2CCN(C(=O)CCCCCCCCCCNC(=O)[C@H](CCCCN)n3cc(CCO)nn3)CC2)n1	28*	-7	-1	-10
COc1ccccc1NS(=O)(=O)c1cc([N+](=O)[O-])ccc1N/N=C/c1c[nH]c2ccccc12	23*	54*	-24	3
CC(C)(C)NC(=O)C(c1ccc(O)cc1)N(Cc1ccco1)C(=O)Cn1nnc(-c2cccs2)n1 (stereo not drawn)	1	-6	-1	0
Cc1ccccc1SCC(=O)NCC1(N2CCCCC2)CCCCC1	.	1	-8	-2
Cn1c2ccccc2c2cc(/C=N/NC(=O)c3ccc(O)cc3O)ccc21	30*	22	-9	-1
CCSc1nc2cc(OC)c(OC)cc2c(=O)n1CC	4	14	4	4
COc1ccccc1NCC(O)COc1ccc(C(C)(C)C)cc1 (stereo not drawn)	-7	13	3	5
NC(=O)COC(=O)CC(NC(N)=O)c1ccc(Cl)cc1 (stereo not drawn)	13*	-7	2	1
CCN(CC)C(=O)CSc1nc2c(sc(=S)n2-c2ccccc2)c(=O)n1-c1ccc(OC)cc1OC	12*	12	0	2
Cc1cccc(NC(=O)CSc2nsc(SCC(=O)Nc3cccc(C)c3)c2C#N)c1	14*	16	0	36
CCc1cccc(CC)c1NC(=O)C1SC(=Nc2ccccc2C)C(c2nc3ccccc3s2)=C1N (stereo not drawn)	19*	16	-6	20
